Bioassay records (PubChem)
Most compounds without a hit are left out; they make up all but 4.5% or so of the library.
GPR7 antag: human neuropeptides B/W receptor 1 antagonism; 1.1% of 290,000 active; inhibition, % at 4.4 µM; GPR7-expressing cells, fluorescence antagonist assay; P48145; in the data active means inhibition above about 16%, passing the limit was not always enough;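 further: cells stimulated with the agonist NPW; 0% = agonist with vehicle and 100% = vehicle without agonist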
OX1R antag-1: human HCRTR1 antagonism; O43613; CHO/OX1R cells, Fluo-8 calcium fluorescence, orexin A; inhibition, % at 5 µM; 0.43% of 330,000 active;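 active means inhibition above its plate's threshold, mean inhibition of all tested compounds on the plate plus 3 SD, cut at about 37% in these data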;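 further: 0% = orexin A challenge wells and 100% = SB-334867-A antagonist wells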
Target sequence (O43613 whole entry, looked up): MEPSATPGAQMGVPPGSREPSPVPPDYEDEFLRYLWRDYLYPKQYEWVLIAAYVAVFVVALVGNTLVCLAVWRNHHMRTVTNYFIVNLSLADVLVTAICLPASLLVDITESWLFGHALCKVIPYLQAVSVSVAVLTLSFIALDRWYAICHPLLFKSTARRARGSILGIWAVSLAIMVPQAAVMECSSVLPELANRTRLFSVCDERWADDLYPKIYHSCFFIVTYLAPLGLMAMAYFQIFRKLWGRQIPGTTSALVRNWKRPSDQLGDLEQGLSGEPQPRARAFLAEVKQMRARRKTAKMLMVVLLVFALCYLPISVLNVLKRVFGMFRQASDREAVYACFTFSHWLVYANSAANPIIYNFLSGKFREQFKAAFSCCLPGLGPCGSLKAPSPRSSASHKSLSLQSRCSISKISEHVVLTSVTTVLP
TAAR1 ag: human TAAR1 agonism | activation, % at 3 µM | Q96RJ0 | CHO RD-HGA16 TAAR1, Fluo-8 calcium fluorescence; vehicle wells 0%, saturating PEA agonist 100% | 0.99% of 360,000 active;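 active means activation above the mean activation of all test compounds in the run plus 3 SD, cut at about 38% in these data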
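Assay system – CHO-derived RD-HGA16 cells with stable Gα16 and human TAAR1 · Compound dosing – one-point dosing at 3 µM (nominal) · Incubation – 17-24 h seeding, 75 min 37 °C dye, 30 min RT · Measured by – kinetic Fluo-8 calcium fluorescence · Control set – DMSO vehicle as 0%, PEA at EC100 as 100% · Repeats – single well for each compound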
TAAR1 antag: human TAAR1 antagonism; 1.5% of 360,000 active; CHO RD-HGA16 TAAR1, Fluo-8 calcium fluorescence, antagonist; inhibition, % at 3 µM; Q96RJ0; AID 624466;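 active means inhibition above a per-plate cutoff, the mean inhibition of test compounds on that plate plus 3 SD, cut at about 49% in these data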;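 further: 0% = DMSO plus EC80 beta-PEA response and 100% = DMSO alone without agonist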
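Material: CHO RD-HGA16 cells bearing hTAAR1; compound dosing: one-point dosing, 3 µM nominal final; schedule: dye loading 75 min at 37 °C, then 30 min room temperature; measured by: calcium fluorescence with Fluo-8; control set: vehicle and agonist controls; replication: n of 1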
OX1R antag-2: antagonists of human orexin 1 receptor (OX1R) | 1.8% of 330,000 active | O43613 | OX1R-expressing cells, FRET antagonist read-out | inhibition, % at 6.6 µM | AID 485270; in the data active means inhibition mostly above about 38%, no sharp cut-off; inactive means mostly below about 40%;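 further: 0% = agonist challenge alone and 100% = reference antagonist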
CHO parental Ca: counter-screen for OX1R antagonists: effect in parental CHO cells; parental CHO-K1, ATP-induced calcium, Fluo-8 fluorescence; inhibition, % at 5.6 µM; 0.63% of 330,000 active; AID 463079;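 active means inhibition above that plate's mean sample inhibition plus 3 SD, cut at about 26% in these data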;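 further: 0% = ATP-challenged DMSO wells and 100% = DMSO wells without ATP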
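Measured by: calcium-sensitive Fluo-8 fluorescence / Test system: CHO parental line / Controls: ATP-challenged DMSO wells low, unchallenged DMSO wells high / Measure: % inhibition / Compound: single nominal dose of 5.6 µM per compound / Replicates: single well per compound, no replicates / Reagent: ATP as calcium-mobilizing challenge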
The depositor's hits bear a star; nt = not tested or not shown.

SMILES | GPR7 antag | OX1R antag-1 | TAAR1 ag | TAAR1 antag | OX1R antag-2 | CHO parental Ca
O=C(NCC(=O)N1CCN(c2ccccc2)CC1)c1ccco1 | -14 | -8 | 0 | -12 | 23 | -6
NC1=Nc2cccc3cccc1c23 | -10 | -4 | 2 | 18 | 71* | 11
C[C@H](O)[C@@H]1C(=O)N2CCc3c([nH]c4cccc(-c5ccccc5)c34)[C@@H]2C[C@@H]1N(C)C(=O)Nc1ccccc1 | nt | nt | 1 | 11 | nt | nt
CCCCOc1ccccc1C1CC(=O)NC2=C1C(=O)CCC2 (centres undefined) | 20* | -1 | 24 | 14 | 8 | -32
COc1ccc2c(c1)nc(-c1cccc(Br)c1)c(=O)n2C(c1ccccn1)c1nc2ccccc2[nH]1 (centres undefined) | nt | nt | -1 | 0 | nt | nt
CCN(CC)c1ccc(/C=C(\C#N)C(N)=O)cc1 | -9 | nt | 4 | 11 | nt | nt
O=C(COC(=O)c1ccc2ncsc2c1)Nc1ccc(OC(F)(F)F)cc1 | nt | 37* | 2 | -3 | -5 | 25
Cc1ccc(S(=O)(=O)N(C)[C@H]2C[C@H]3c4cc(-c5ccc6c(c5)OCO6)ccc4CCN3C[C@H]2[C@H](C)O)cc1 | nt | nt | 1 | -32 | nt | nt
CCOC(CCNC(=O)c1cc(-c2cccs2)nc2ccccc12)OCC | -13 | -29 | 19 | 49* | 14 | -14
COc1ccc(N2C(=O)c3cccc4cccc(c34)C2=O)cc1 | -8 | -11 | 1 | -10 | 13 | -5
NS(=O)(=O)c1ccc(CCNC(=O)c2ccc(C#CC3(O)CCCCC3)cc2)cc1 | 0 | 3 | 23 | 68* | 19 | 11
O=C1/C(=C/c2ccc(N3CCOCC3)o2)SC(=Nc2ccccc2)N1CCc1c[nH]c2ccccc12 | 26 | 75* | nt | nt | 1 | 92*
CC1CCN(c2nc(-c3cccnc3)nc3scc(-c4ccccc4)c23)CC1 | 0 | -29 | 2 | -2 | 21 | -25
O=S(=O)(Nc1cccc(S(=O)(=O)N2CCCCC2)c1)c1ccccc1F | nt | -52 | 1 | -34 | 2 | -19
O=C(Nc1cccc(-c2nc3ccccc3s2)c1)C1=COCCO1 | -5 | 1 | 3 | 7 | 75* | -25
O=C(CNC(=O)c1ccc(Br)cc1)NCC(=O)OCC(=O)c1ccc(F)cc1 | -3 | nt | 0 | -22 | nt | nt
Cc1nc2ccccc2cc1OCc1ccc(Cl)cc1 | 14 | 0 | 23 | 15 | 41* | 50*
O=C(Nc1nccs1)c1cn(-c2ccccc2)nc1-c1ccncc1 | -8 | -50 | 38* | 39 | 12 | -32
Cc1ccc(CN2C(=O)C(CC(C)C)Nc3ncnc(N4CCCCC4)c32)cc1 (centres undefined) | nt | nt | 0 | -32 | nt | nt
Cc1cc(C(=O)NC2CCCc3ccccc32)ccc1[N+](=O)[O-] (centres undefined) | 3 | -27 | -5 | 10 | 20 | -9
O=c1oc(-c2ccccc2[N+](=O)[O-])nc2ccccc12 | 1 | -2 | -1 | -13 | 21 | -10
CCN1C(=O)N(C(C)=O)[C@@H]2C[C@H](C(=O)N3CCCC3)[C@H](C)[C@H](c3ccccc3)C[C@@H]21 | nt | nt | 1 | -2 | nt | nt
NC(=O)N=Nc1c2[nH]c3ccccc3nc-2c2ccccc12 | -19 | -4 | 23 | 44 | 71* | -11
CCCCCCCCN1C(=O)[C@@H](CC(=O)N2CCN(C(=O)OCC)CC2)C[C@@]2(C(=O)OC)C1=C[C@H](C(C)(C)C)O[C@@H]2C | nt | nt | -2 | -22 | nt | nt
Cc1ccnn1CC(=O)N/N=C/c1ccc([N+](=O)[O-])s1 | -18 | -18 | 3 | -1 | 51* | -13
SMILES | GPR7 antag | OX1R antag-1 | TAAR1 ag | TAAR1 antag | OX1R antag-2 | CHO parental Ca
O=C(Nc1cccnc1)c1ccc([N+](=O)[O-])cc1Cl | -2 | -18 | 2 | 21 | 56* | -6
CC(=O)Nc1ccc(NC(=O)COc2cccc3c2OC(C)(C)C3)cc1 | -9 | -11 | 2 | -1 | 7 | -23
O=C(c1cc(-c2ccc(Br)cc2)nc2ccccc12)N1CCN(c2ccccc2O)CC1 | nt | -29 | 4 | 55* | 1 | -20
O=C(Nc1ccc(Cl)cc1F)c1ccc2c(c1)C(=O)N(Cc1ccncc1)C2=O | nt | 2 | 2 | 8 | 10 | -23
COc1ccccc1C(=O)Nc1ccc2c(c1)nc1n2CCSC1 | -9 | 8 | 3 | 7 | 54* | -12
CCN(C(=O)c1cc2c(s1)-c1ccccc1S(=O)(=O)C2)c1cc(OC)ccc1OC | 0 | -27 | 1 | -3 | -3 | -6
CC[N+](CC)(CC)CCCCOc1ccc2c(c1)C(=O)c1cc(OCCCC[N+](CC)(CC)CC)ccc1-2 | -14 | -6 | 0 | -13 | 57* | -7
CCCCn1c(N)c(N(CC)C(=O)c2ccc(Cl)c(Cl)c2)c(=O)[nH]c1=O | -2 | -16 | 6 | -21 | 14 | -3
Cc1ccc(-n2c(-c3ccc(Br)cc3)c[n+]3c2CCc2ccc4cccnc4c2-3)cc1 | 65* | 90* | 18 | -2 | 11 | 84*
Cc1ccc(-n2nnnc2SCc2nnc(-c3ccccc3Br)o2)c(C)c1 | -8 | 63* | 4 | 17 | 44* | 25
O=C(Nc1ccccc1Cl)c1ccc2c(=O)n3c(nc2c1)CCC3 | nt | -12 | 14 | -3 | 5 | 3
CCCCC[C@H](O)/C=C/[C@H]1CCC(=O)[C@@H]1CCCCCCC(=O)N1CCCCC1CO (some centres undefined) | 25 | -2 | 23 | 71* | -10 | -1
O=C(O)c1ccccc1/C=N/Nc1ccc(S(=O)(=O)N2CCOCC2)cc1[N+](=O)[O-] | -14 | 1 | 1 | -1 | 56 | -12
COc1ccc(O)c(/C=N/Nc2nc3ccccc3[nH]2)c1 | -21 | -40 | 42* | 12 | 19 | -16
COc1cc2ccccc2cc1C(=O)Nc1nccs1 | 1 | -9 | 6 | 40 | 64* | -22
COc1ccccc1C(=O)Oc1ccc(C(C)(C)C)cc1 | -5 | -10 | 12 | 39 | 3 | 41*
Cc1cc(C)c(S(=O)(=O)N2C[C@H]3CON(C)[C@H]3C[C@H]2c2ccc(-n3ccnc3)cc2)c(C)c1 | nt | nt | -1 | -4 | nt | nt
N#Cc1ccccc1NC(=O)CSc1nnc(-c2ccccc2O)n1-c1ccccc1 | -5 | 9 | 11 | 22 | 43* | -15
Nc1cc(C(=O)N/N=C/c2cccc([N+](=O)[O-])c2)n[nH]c1=O | -10 | -8 | 3 | -19 | 52* | -2
O=C(CN1C(=O)/C(=C\c2ccccc2Cl)Oc2ccccc21)NCc1cccnc1 | -20 | -16 | 18 | -20 | 72* | -24
C[C@H]1[C@H](c2ccccc2)Oc2cccc(N3CCCC3)c2S(=O)(=O)N1Cc1cccc(F)c1 | nt | nt | 1 | -25 | nt | nt
